We go through twelve molecules from ChEMBL document CHEMBL1129637, “Conformationally defined 6-s-trans-retinoic acid analogs. 3. Structure-activity relationships for nuclear receptor binding, transcriptional activity, and cancer chemopreventive activity” (J Med Chem, 1996).

The structures appear in SMILES notation. Several values for one entry are separate records, joined by “and”; a condition that tells them apart may be missing. Equal entries are not always repeated.

The target of assay [1] is Cellular retinoic acid-binding protein 1 (Gallus gallus) (UniProt P40220). The assay can be described thus: Inhibition of chick skin Cytoplasmic retinoic acid binding protein at 100-fold excess ligand.
The target in assay [2] is Cellular retinoic acid-binding protein 1 (Gallus gallus, UniProt P40220). The assay can be described thus: Inhibition of [3H]ATRA binding to chick skin Cytoplasmic retinoic acid binding protein.
Assay [3] deals with Cellular retinoic acid-binding protein 1 (Mus musculus, UniProt P62965). The assay is described as follows: Inhibition of [3H]ATRA binding to murine Cytoplasmic retinoic acid binding protein (CRABP) type 1.
The target in assay [4] is T1, Cellular retinoic acid-binding protein 2 (Mus musculus, UniProt P22935).
T1 sequence (P22935 whole entry): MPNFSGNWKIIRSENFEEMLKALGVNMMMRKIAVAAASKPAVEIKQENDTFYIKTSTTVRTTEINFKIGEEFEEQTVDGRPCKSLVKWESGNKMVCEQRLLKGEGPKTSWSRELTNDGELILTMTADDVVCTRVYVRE
The assay can be described thus: Inhibition of [3H]ATRA binding to murine Cytoplasmic retinoic acid binding protein (CRABP) type 2.

Assay [5] is filed under the species Mus musculus. The assay can be described thus: Antitumor activity in Mouse Skin Papilloma model. Format: functional. The gist of the method:
(§1)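 Carcinogen-induced papillomas on mouse dorsal skin, with test retinoid applied 1 h before TPA. Percent papilloma reduction = (1 − mean tumors in retinoid-treated animals / mean tumors in controls) × 100. ED50 came from probit analysis of a dose-response curve. Estimated standard error is 20% of the mean.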

The species entered for assay [6] is Mus musculus. The assay is described as follows: Percentage papilloma reduction (81) at 45.9 nmol dose 1 hr prior to TPA. It is filed as functional. The essentials: as §1
Assay [7] has as its target T2, Retinoic acid receptor RXR-alpha (Homo sapiens, UniProt P19793).
T2 sequence (P19793 whole entry): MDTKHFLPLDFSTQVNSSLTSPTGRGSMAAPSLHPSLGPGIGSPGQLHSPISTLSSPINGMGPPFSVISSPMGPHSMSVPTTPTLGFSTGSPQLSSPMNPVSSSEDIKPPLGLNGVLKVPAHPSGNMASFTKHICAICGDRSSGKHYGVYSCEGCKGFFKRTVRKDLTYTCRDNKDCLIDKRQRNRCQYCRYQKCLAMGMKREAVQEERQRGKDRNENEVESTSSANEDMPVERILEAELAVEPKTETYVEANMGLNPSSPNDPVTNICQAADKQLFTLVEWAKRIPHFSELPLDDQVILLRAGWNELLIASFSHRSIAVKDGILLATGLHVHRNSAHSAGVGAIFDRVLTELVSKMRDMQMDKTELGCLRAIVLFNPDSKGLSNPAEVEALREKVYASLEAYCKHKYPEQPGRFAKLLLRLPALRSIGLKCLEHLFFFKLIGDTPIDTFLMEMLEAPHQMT
The assay can be described thus: Inhibition of binding to human Retinoic acid receptor RXR DEF domain.

For assay [8], the target named is T3, Retinoic acid receptor alpha (Mus musculus) (UniProt P11416).
T3 sequence (whole entry): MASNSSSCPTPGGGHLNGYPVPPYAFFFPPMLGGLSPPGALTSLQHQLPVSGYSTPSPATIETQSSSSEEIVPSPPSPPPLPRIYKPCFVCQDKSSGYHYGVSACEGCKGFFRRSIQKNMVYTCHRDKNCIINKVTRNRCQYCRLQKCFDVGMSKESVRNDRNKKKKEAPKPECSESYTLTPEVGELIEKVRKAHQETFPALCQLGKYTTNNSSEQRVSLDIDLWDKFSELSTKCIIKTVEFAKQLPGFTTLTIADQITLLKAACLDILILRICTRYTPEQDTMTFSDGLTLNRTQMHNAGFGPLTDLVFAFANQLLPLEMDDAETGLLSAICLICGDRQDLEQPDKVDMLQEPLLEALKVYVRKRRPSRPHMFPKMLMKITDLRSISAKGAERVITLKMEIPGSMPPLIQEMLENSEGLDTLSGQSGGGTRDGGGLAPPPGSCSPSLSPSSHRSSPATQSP
The assay can be described thus: Percent inhibition of [3H]ATRA binding to mouse Retinoic acid receptor RAR alpha. More on the design: concentration or dose not given beside the values. Conditions: concentration not given here. The gist of the method:
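RARα was exposed to 1000 nM test retinoid plus 5 nM [3H]-(all-E)-RA. Displacement was compared with a positive control of 1000 nM unlabeled (all-E)-RA and with a no-retinoid control.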

The target in assay [9] is T4, Retinoic acid receptor RXR-alpha (Mus musculus, UniProt P28700).
T4 sequence (P28700 whole entry): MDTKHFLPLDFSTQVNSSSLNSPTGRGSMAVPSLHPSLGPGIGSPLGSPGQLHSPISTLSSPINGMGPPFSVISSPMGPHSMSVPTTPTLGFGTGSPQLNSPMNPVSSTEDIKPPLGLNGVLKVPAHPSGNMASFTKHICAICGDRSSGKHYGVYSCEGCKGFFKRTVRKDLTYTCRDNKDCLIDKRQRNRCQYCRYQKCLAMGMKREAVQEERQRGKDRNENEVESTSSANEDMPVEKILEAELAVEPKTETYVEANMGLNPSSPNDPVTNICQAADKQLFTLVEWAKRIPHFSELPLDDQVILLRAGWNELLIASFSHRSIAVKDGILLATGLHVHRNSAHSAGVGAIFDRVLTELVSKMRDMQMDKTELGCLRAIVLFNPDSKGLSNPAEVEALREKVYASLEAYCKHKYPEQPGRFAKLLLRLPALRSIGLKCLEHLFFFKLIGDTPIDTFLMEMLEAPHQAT
The assay can be described thus: Inhibition of [3H]-(9Z)-RA binding to mouse Retinoic acid receptor RXR alpha.

Assay [10] has as its target T5, Retinoic acid receptor alpha (Mus musculus, UniProt P11416).
T5 sequence (P11416 whole entry): T3 sequence (whole entry)
The assay is described as follows: Inhibition of [3H]ATRA binding to mouse Retinoic acid receptor RAR alpha. The gist of the method: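 Radioligand competition assay for RARα, measuring inhibition of [3H]-(all-E)-RA binding by unlabeled retinoid over a dose series to derive IC50.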

The nature of assay [11]: Inhibition of [3H]ATRA binding to Cytoplasmic retinoic acid binding protein (CRABP) type 1.
Assay [12] is filed under the species Mus musculus. The assay is described as follows: Antitumor activity in Mouse Skin Papilloma model * Value determined by Dawson et al. It is filed as functional.

Sequence of Cellular retinoic acid-binding protein 1 (Mus musculus, UniProt P62965) (P62965 whole entry): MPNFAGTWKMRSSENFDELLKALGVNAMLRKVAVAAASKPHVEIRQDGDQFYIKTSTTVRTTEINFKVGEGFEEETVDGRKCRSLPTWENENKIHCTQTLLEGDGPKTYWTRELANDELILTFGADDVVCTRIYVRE
Sequence of Cellular retinoic acid-binding protein 1 (Gallus gallus, UniProt P40220) (P40220 whole entry): as the sequence (P62965 whole entry) above, with V68I, G71S, P86A, H95Y, T97K, L101I counted along it
Sequence of Cellular retinoic acid-binding protein 1 (Gallus gallus) (P40220 whole entry): as the sequence (P62965 whole entry) above, with V68I, G71S, P86A, H95Y, T97K, L101I counted along it

The inhibition is how much of the control response was suppressed. One may read the IC50 as the midpoint of a concentration-inhibition curve. Usually Kd stands for the equilibrium constant for the complex coming apart. For `CCC1=C(C(C)C)/C(=C/C(C)=C\C=C\C(C)=C\C(=O)O)CCC1`, the inhibition in assay [1] stood at 15%; in assay [8] it was 42%. For the same molecule, the concentration for half-maximal inhibition (IC50) in [2] was greater than 10000 nM; in assay [9], 1000 nM. Besides, the values for the dissociation constant (Kd) in [3], in [4] and in assay [7] were greater than 200 nM, greater than 200 nM and 16 nM, respectively. Further, in [5], the ED50 is greater than 100 nM. The molecule also returned a Reduction in [6] of 43%.

In the case of `CC(=C\C=C\C(C)=C\C(=O)O)/C=C1/C=CCCC1`, the inhibition amounted to 50% in assay [1] and 55% in assay [8]. Besides, the results for the IC50 in assay [2], in assay [10] and in assay [9] were greater than 10000 nM, 600 nM and greater than 2000 nM, respectively. Besides, the results for the dissociation constant Kd in [3], in assay [4] and in assay [7] were 3 nM, 13 nM and greater than 200 nM, respectively. Moreover, in assay [5], the ED50 was greater than 1000 nM. In [6], this molecule came in with a Reduction of 22%.

With `CCC1=C(C(C)C)/C(=C/C(C)=C/C=C/C(C)=C/C(=O)O)CCC1`, the inhibition in [1] came to 100%; in assay [8] it was 98%. Moreover, the ED50 in assay [5] was 2.5 nM. Besides, the Reduction in assay [6] is 99%. This molecule also gave an IC50 in [9] greater than 2000 nM.

Consider `CC1=C(C(C)C)/C(=C/C(C)=C/C=C/C(C)=C/C(=O)O)CCC1`, for which the inhibition in assay [1] and in assay [8] was 100% each time. The Kd in [3] is 1 nM; in [7] it was greater than 200 nM. In [5], the ED50 was found to be 5 nM. The molecule also came in with a Reduction in assay [6] of 95%. Further, the results for the half-inhibitory concentration (IC50) in assay [10] and in assay [9] were 8 nM and greater than 2000 nM, respectively.

In assay [5], `CCC1=C(C(C)C)/C(=C/C(C)=C/C=C/C(C)=CC(=O)O)CCC1` returned an ED50 of 4.7 nmol. Also, the Reduction in assay [6] was 81%.

Take `CC1=C(/C=C/C(C)=C/C=C/C(C)=C/C(=O)O)C(C)(C)CCC1` [TRETINOIN]: the inhibition in assay [1] and in assay [8] was 100% each time. In [5], the ED50 is 3 nM. The molecule also returned a Reduction in assay [6] of 95%.

With `CC1=C(C(C)C)/C(=C/C(C)=C\C=C\C(C)=C\C(=O)O)CCC1`, the results for the inhibition in [1] and in [8] were 43% and 37%, respectively. Besides, the Kd is greater than 200 nM in [3] and 33 nM in [7]. In [5], this molecule gave an ED50 greater than 100 nM. The Reduction in [6] was found to be 30%. For the same molecule, the IC50 in [10] is greater than 1000 nM; in [9] it was 620 nM.

Regarding `C\C(C=C1C=CCCC1)=C/C=C/C(C)=C/C(=O)O`, the inhibition in [1] and in assay [8] was 45% in each case. For the same molecule, the Kd was 3 nM and 10 nM in assay [4]; greater than 200 nM in assay [7]. In addition, the half-maximal inhibitory concentration (IC50) in [10] is greater than 2000 nM; in assay [9] it was greater than 2000 nM; in assay [11] it was greater than 10000 nM.

For the molecule `CC1=C(C)/C(=C/C(C)=C\C=C\C(C)=C\C(=O)O)CCC1`, the inhibition in assay [1] and in assay [8] was 10% in each case. For the same molecule, the half-inhibitory concentration (IC50) is greater than 10000 nM in [2], greater than 2000 nM in [10] and greater than 2000 nM in assay [9]. The values for the dissociation constant Kd in [3], in [4] and in assay [7] were greater than 200 nM, greater than 200 nM and 120 nM, respectively. The molecule further returned a Reduction in assay [6] of 50%.

In the case of `CC1=C(/C=C/C(C)=C\C=C\C(C)=C\C(=O)O)C(C)(C)CCC1` [ALITRETINOIN], the inhibition came out at 25% in assay [1] and 95% in assay [8]. The ED50 in [5] came out at 2.1 nM. Besides, in [6], the Reduction was determined as 95%.

As for `CC(=CC(=O)O)/C=C/C=C(C)/C=C/C1=C(C)CCCC1(C)C` [ISOTRETINOIN], in assay [12], the ED50 was 64 nmol.

In the case of `CC1=C(C)/C(=C/C(C)=C/C=C/C(C)=C/C(=O)O)CCC1`, the inhibition in [1] and in assay [8] was 90% each time. Besides, the IC50 is 1300 nM in assay [2], 55 nM in [10] and greater than 2000 nM in [9]. The values for the dissociation constant Kd in assay [3], in [4] and in assay [7] were 1.2 nM, 13 nM and greater than 200 nM, respectively. Also, the ED50 in assay [5] came out at 490 nM. The same molecule had a Reduction in [6] of 32%.
